Consider 26 compounds from ChEMBL document CHEMBL3046282, “Synthesis, insecticidal activity, crystal structure, and molecular docking studies of nitenpyram analogues with an ω-hydroxyalkyl ester arm anchored on the tetrahydropyrimidine ring” (2012).

In brackets after ≈: the same amount, converted by molar mass. Activity calls are given as the source filed them. The rule behind the calls is not given here.

For assay [1], the system named is Myzus persicae. Nature of the assay: Insecticidal activity against Myzus persicae (green peach aphid) assessed as mortality at 25 degC after 72 hr at 20 mg/L. It is filed as functional.
Assay [2] deals with Myzus persicae. Briefly: Insecticidal activity against Myzus persicae (green peach aphid) assessed as mortality at 25 degC after 72 hr at 100 mg/L. Format: functional.
The subject of assay [3] is Nilaparvata lugens. Briefly: Insecticidal activity against Nilaparvata lugens (brown planthopper) assessed as mortality at 25 degC after 72 hr at 20 mg/L. It is filed as functional. Summed up: (§1)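 Standard spray test with slight modification. Compounds dissolved in DMF, then serially diluted with water containing Triton X-80 (0.1 mg/L). Groups of 12 insects in glass Petri dishes sprayed with a Potter sprayer, air-dried, then held under normal rearing conditions (25±1 °C, […], 12 h light). Scored at 72 h on a 0–100 scale against a negative control, using kill count and size of live insects. Three replicates.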

Assay [4] deals with Nilaparvata lugens. Briefly: Insecticidal activity against Nilaparvata lugens (brown planthopper) assessed as mortality at 25 degC after 72 hr at 100 mg/L. It is filed as functional. In outline:
as §1

A short description of assay [5]: Binding affinity to nicotinic acetylcholine receptor assessed as hydrogen bonding.
For assay [6], the system named is Myzus persicae. Nature of the assay: Insecticidal activity against Myzus persicae (green peach aphid) assessed as mortality at 25 degC after 72 hr. It is filed as functional.
Assay [7] deals with Nilaparvata lugens. Nature of the assay: Insecticidal activity against Nilaparvata lugens (brown planthopper) assessed as mortality at 25 degC after 72 hr. It is filed as functional.
In assay [8] the test system is Myzus persicae. Briefly: Insecticidal activity against Myzus persicae (green peach aphid) assessed as mortality at 25 degC after 72 hr at 4 mg/L. Format: functional.
Assay [9] has as its system Nilaparvata lugens. Briefly: Insecticidal activity against Nilaparvata lugens (brown planthopper) assessed as mortality at 25 degC after 72 hr at 4 mg/L. It is filed as functional. In outline:
as §1

Broadly, the mortality is the percentage killed. Take `CCN(Cc1ccc(Cl)nc1)C1=C([N+](=O)[O-])CN(CCC(=O)OCCCCCCO)CN1C`: the mortality at 20 µg/mL in the assay on Myzus persicae [1] is 33%; with Nilaparvata lugens [3] it was 25%. The mortality at 100 µg/mL turned out to be 95% in the assay with Myzus persicae [2] and 90% in the assay on Nilaparvata lugens [4].

As for `CCN(Cc1ccc(Cl)nc1)C1=C([N+](=O)[O-])CN(CCCC(=O)OCCCCCO)CN1C`, the results for the mortality at 20 µg/mL with Myzus persicae [1] and with Nilaparvata lugens [3] were 25% and 15%, respectively. For the same compound, the mortality at 100 µg/mL in the assay with Myzus persicae [2] came out at 95%; in the assay on Nilaparvata lugens [4], 98%.

As a reminder, the LC50 is the concentration lethal to half of the exposed cells or organisms. In the case of `CCN(Cc1ccc(Cl)nc1)C1=C([N+](=O)[O-])CN(C(CC(C)C)C(=O)OCCO)CN1C` (centres undefined), the outcome in assay [5] was Active. Moreover, the LC50 with Myzus persicae [6] (Myzus persicae, 72 h) is 0.17 µg/mL (≈ 0.362 µM); in the assay with Nilaparvata lugens [7], 0.17 µg/mL (≈ 0.362 µM). Also, the mortality at 4 µg/mL with Myzus persicae [8] came out at 100%; with Nilaparvata lugens [9], 95%. In addition, the mortality at 20 µg/mL with Myzus persicae [1] and in the assay on Nilaparvata lugens [3] was 100% each time. For the same compound, the mortality at 100 µg/mL with Myzus persicae [2] and in the assay with Nilaparvata lugens [4] was 100% in each case.

As for `CCN(Cc1ccc(Cl)nc1)C1=C([N+](=O)[O-])CN(CCC(=O)OCCCO)CN1C`, the mortality at 4 µg/mL was determined as 55% in the assay with Myzus persicae [8] and 70% in the assay with Nilaparvata lugens [9]. In addition, the mortality at 20 µg/mL with Myzus persicae [1] came out at 100%; in the assay with Nilaparvata lugens [3], 98%. Also, the mortality at 100 µg/mL with Myzus persicae [2] and in the assay with Nilaparvata lugens [4] was 100% throughout.

Consider `CCN(Cc1ccc(Cl)nc1)C1=C([N+](=O)[O-])CN(C(Cc2ccccc2)C(=O)OCCO)CN1C` (centres undefined), for which the mortality at 20 µg/mL in the assay on Myzus persicae [1] was found to be 15%; with Nilaparvata lugens [3], 20%. Also, the mortality at 100 µg/mL is 90% in the assay with Myzus persicae [2] and 80% in the assay with Nilaparvata lugens [4].

Take `CCN(Cc1ccc(Cl)nc1)/C(=C/[N+](=O)[O-])NC` [NITENPYRAM]: the LC100 in the assay with Myzus persicae [6] was 0.129 mg/L. Besides, the mortality at 4 µg/mL in the assay with Myzus persicae [8] and in the assay on Nilaparvata lugens [9] was 100% each time. Also, the mortality at 20 µg/mL in the assay with Myzus persicae [1] and in the assay on Nilaparvata lugens [3] was 100% in each case. Also, the mortality at 100 µg/mL with Myzus persicae [2] and with Nilaparvata lugens [4] was 100% throughout.

As for `CCN(Cc1ccc(Cl)nc1)C1=C([N+](=O)[O-])CN(CCCC(=O)OCCCCO)CN1C`, the figures for the mortality at 20 µg/mL with Myzus persicae [1] and in the assay on Nilaparvata lugens [3] were 70% and 78%, respectively. The mortality at 100 µg/mL was found to be 95% in the assay on Myzus persicae [2] and 100% in the assay on Nilaparvata lugens [4].

As for `CCN(Cc1ccc(Cl)nc1)C1=C([N+](=O)[O-])CN(CC(=O)OCCCCCO)CN1C`, the mortality at 20 µg/mL with Myzus persicae [1] turned out to be 25%; in the assay with Nilaparvata lugens [3], 23%. The mortality at 100 µg/mL stood at 100% with Myzus persicae [2] and 90% in the assay on Nilaparvata lugens [4].

On to `CCN(Cc1ccc(Cl)nc1)C1=C([N+](=O)[O-])CN(CCC(=O)OC(C)C)CN1C`, for which the mortality at 4 µg/mL in the assay on Nilaparvata lugens [9] came out at 70%. For the same compound, the mortality at 20 µg/mL in the assay on Nilaparvata lugens [3] stood at 100%. The mortality at 100 µg/mL in the assay on Nilaparvata lugens [4] was 100%.

`CCN(Cc1ccc(Cl)nc1)C1=C([N+](=O)[O-])CN(CCC(=O)OCCCCCO)CN1C`: the mortality at 20 µg/mL was found to be 50% in the assay on Myzus persicae [1] and 40% in the assay with Nilaparvata lugens [3]. The mortality at 100 µg/mL worked out at 98% with Myzus persicae [2] and 100% in the assay on Nilaparvata lugens [4].

For `CCN(Cc1ccc(Cl)nc1)C1=C([N+](=O)[O-])CN(CC(=O)OCCCO)CN1C`, the mortality at 20 µg/mL in the assay with Myzus persicae [1] was found to be 50%; with Nilaparvata lugens [3], 45%. Also, the mortality at 100 µg/mL with Myzus persicae [2] and in the assay with Nilaparvata lugens [4] was 100% throughout.

In the case of `CCN(Cc1ccc(Cl)nc1)C1=C([N+](=O)[O-])CN(CC(=O)OCCCCCCO)CN1C`, the mortality at 20 µg/mL turned out to be 10% with Myzus persicae [1] and 15% in the assay on Nilaparvata lugens [3]. Besides, the results for the mortality at 100 µg/mL in the assay with Myzus persicae [2] and with Nilaparvata lugens [4] were 95% and 90%, respectively.

For `CCN(Cc1ccc(Cl)nc1)C1=C([N+](=O)[O-])CN(CCCC(=O)OCCCO)CN1C`, the mortality at 20 µg/mL in the assay with Myzus persicae [1] stood at 92%; in the assay on Nilaparvata lugens [3], 80%. Further, the mortality at 100 µg/mL with Myzus persicae [2] and with Nilaparvata lugens [4] was 100% in each case.

Consider `CCN(Cc1ccc(Cl)nc1)C1=C([N+](=O)[O-])CN(C(C(=O)OCCO)c2ccc(Cl)cc2)CN1C` (centres undefined), for which the mortality at 20 µg/mL in the assay on Myzus persicae [1] and in the assay with Nilaparvata lugens [3] was 25% throughout. In addition, the mortality at 100 µg/mL with Myzus persicae [2] and in the assay on Nilaparvata lugens [4] was 95% each time.

Consider `CCN(Cc1ccc(Cl)nc1)C1=C([N+](=O)[O-])CN(C(Cc2ccc(O)cc2)C(=O)OCCO)CN1C` (single isomer, unassigned; (+)), for which the mortality at 20 µg/mL came to 10% with Myzus persicae [1] and 15% in the assay with Nilaparvata lugens [3]. For the same compound, the mortality at 100 µg/mL with Myzus persicae [2] stood at 85%; in the assay on Nilaparvata lugens [4], 80%.

For `CCN(Cc1ccc(Cl)nc1)C1=C([N+](=O)[O-])CN(CCC(=O)OCCO)CN1C`, in assay [5], the result was Active. The LC50 with Nilaparvata lugens [7] was determined as 0.154 µg/mL (≈ 0.36 µM). Also, the mortality at 4 µg/mL with Myzus persicae [8] and in the assay with Nilaparvata lugens [9] was 100% in each case. For the same compound, the mortality at 20 µg/mL in the assay on Myzus persicae [1] and in the assay on Nilaparvata lugens [3] was 100% throughout. The mortality at 100 µg/mL with Myzus persicae [2] and in the assay on Nilaparvata lugens [4] was 100% throughout.

`CCCOC(=O)CCN1CC([N+](=O)[O-])=C(N(CC)Cc2ccc(Cl)nc2)N(C)C1`: the mortality at 4 µg/mL in the assay on Nilaparvata lugens [9] amounted to 75%. Further, the mortality at 20 µg/mL in the assay with Nilaparvata lugens [3] stood at 100%. The mortality at 100 µg/mL in the assay on Nilaparvata lugens [4] came to 100%.

For the compound `CCN(Cc1ccc(Cl)nc1)C1=C([N+](=O)[O-])CN(CC(=O)OCCO)CN1C`, the results for the mortality at 20 µg/mL in the assay on Myzus persicae [1] and with Nilaparvata lugens [3] were 58% and 50%, respectively. For the same compound, the mortality at 100 µg/mL in the assay on Myzus persicae [2] and in the assay on Nilaparvata lugens [4] was 100% in each case.

In the case of `CCN(Cc1ccc(Cl)nc1)C1=C([N+](=O)[O-])CN(CCCC(=O)OCCCCCCO)CN1C`, the mortality at 20 µg/mL with Myzus persicae [1] and with Nilaparvata lugens [3] was 10% in each case. For the same compound, the mortality at 100 µg/mL was 88% with Myzus persicae [2] and 90% with Nilaparvata lugens [4].

As to `CCN(Cc1ccc(Cl)nc1)C1=C([N+](=O)[O-])CN(C(CC(C)C)C(=O)OC)CN1C` (centres undefined), in the assay with Nilaparvata lugens [7], the LC50 was determined as 0.216 µg/mL (≈ 0.491 µM). Also, in the assay with Nilaparvata lugens [9], the mortality at 4 µg/mL came out at 50%. For the same compound, the mortality at 20 µg/mL in the assay with Nilaparvata lugens [3] is 100%. Besides, the mortality at 100 µg/mL in the assay with Nilaparvata lugens [4] worked out at 100%.

For the compound `CCN(Cc1ccc(Cl)nc1)C1=C([N+](=O)[O-])CN(CC(=O)OCCCCO)CN1C`, the mortality at 20 µg/mL in the assay on Myzus persicae [1] is 33%; with Nilaparvata lugens [3], 30%. The figures for the mortality at 100 µg/mL in the assay on Myzus persicae [2] and with Nilaparvata lugens [4] were 100% and 95%, respectively.

Turning to `CCN(Cc1ccc(Cl)nc1)C1=C([N+](=O)[O-])CN(CCCC(=O)OCCO)CN1C`, the mortality at 4 µg/mL in the assay on Myzus persicae [8] is 10%. The mortality at 20 µg/mL in the assay on Myzus persicae [1] came to 100%; with Nilaparvata lugens [3], 90%. Further, the mortality at 100 µg/mL in the assay on Myzus persicae [2] and in the assay with Nilaparvata lugens [4] was 100% throughout.

Take `CCC(C)C(C(=O)OCCO)N1CC([N+](=O)[O-])=C(N(CC)Cc2ccc(Cl)nc2)N(C)C1` (single isomer, unassigned; (+)): the mortality at 4 µg/mL with Myzus persicae [8] came out at 30%; in the assay with Nilaparvata lugens [9] it was 35%. Moreover, the mortality at 20 µg/mL with Myzus persicae [1] and with Nilaparvata lugens [3] was 95% each time. Moreover, the mortality at 100 µg/mL in the assay on Myzus persicae [2] and in the assay on Nilaparvata lugens [4] was 100% in each case.

For the compound `CCN(Cc1ccc(Cl)nc1)C1=C([N+](=O)[O-])CN(CCC(=O)OCCCCO)CN1C`, the results for the mortality at 20 µg/mL with Myzus persicae [1] and with Nilaparvata lugens [3] were 83% and 80%, respectively. Also, the mortality at 100 µg/mL in the assay with Myzus persicae [2] and in the assay with Nilaparvata lugens [4] was 100% throughout.

`CCN(Cc1ccc(Cl)nc1)C1=C([N+](=O)[O-])CN(C(C(=O)OCCO)C(C)C)CN1C` (centres undefined): the mortality at 20 µg/mL in the assay on Myzus persicae [1] stood at 58%; in the assay with Nilaparvata lugens [3], 65%. In addition, the values for the mortality at 100 µg/mL in the assay on Myzus persicae [2] and with Nilaparvata lugens [4] were 100% and 95%, respectively.

Regarding `CCN(Cc1ccc(Cl)nc1)C1=C([N+](=O)[O-])CN(C(C)C(=O)OCCO)CN1C` (single isomer, unassigned; (+)), the mortality at 20 µg/mL in the assay with Myzus persicae [1] is 40%; with Nilaparvata lugens [3] it was 45%. Also, the mortality at 100 µg/mL was determined as 100% with Myzus persicae [2] and 95% in the assay with Nilaparvata lugens [4].
